Reference: the RNAGym collection of RNA variant scans (doi:10.1126/science.aae0568)
This sample holds only a part of the variants without activity.

B1: tRNA (parent)
chain: GUUCCGUUGGCGUAAUGGUAACGCGUCUCCCUCCUAAGGAGAAGACUGCGGGUUCGAGUCCCGUACGGAACG

Variants of: B1
Assay: yeast fitness relative to wild type (ratio to wild type); higher = fitter; tRNA-Arg(CCU), competitive growth, 37 C, YPD
Procedure, shortened: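 Genotype frequency changes were the basis for Darwinian fitness relative to wild type. The frequencies came from 100-nucleotide paired-end sequencing of gene amplicons from the start population and each end population of pooled yeast strains with tRNA-Arg(CCU) gene variants at the native locus. Competition ran in YPD at 37°C for 24 hours in six replicates, genotypes needed ≥ 100 starting reads, and estimates < 0.5 were set to 0.5.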

| Variant | yeast fitness |
| --- | --- |
| GUUCCGUUGGCGUAAUCGUAACGCGUCUUCCACCUAAGGAGAAGAUUGCGGGUUCGAGUACCGUAGGGAACG [G17C C29U U32A C46U C60A C66G] | ≤ 0.5 |
| GUUCCGUUGGCGUAAUCCUAAAGCGUCUCCCUCCUAAGGACUAGACUGCGGGUUCGAGUCCCGCACGGAACG [G17C G18C C22A G41C A42U U64C] | ≤ 0.5 |
| GUUCCGUUGGCGUAAUCGUAACGCGUCUCCCUCCUAAGCAGAAGUCUGCGGGUUCGACUCCCGUACGGAACG [G17C G39C A45U G58C] | ≤ 0.5 |
| GUUCCGUUGGCGUAAUCCUAACGCGUCUCCCUCCUAAGGAGAAGACUGCGAGUUCGAGUCCCGUACGGAACG [G17C G18C G51A] | ≤ 0.5 |
| GUUCCGUUGGCGUAAUCGUAACGCGUCUCUCUCCUAAGGGGAAGACUGCGGGUUCGAGUCCCGUACGGAACG [G17C C30U A40G] | 0.686 |
| GUUCCGUUGGCGUAAUCGUAACGCGUCUCCGUCCUAAGGAGAAGACUGCGGGUUCGAGUCCCGUACGGAACG [G17C C31G] | 0.634 |
| GUUCCGUUGGCGUAAUCAUAACGCGUUUCCCUCCUAAGGAGAAGAUUGCGGGUUCGAAUCCCGUACGGAACG [G17C G18A C27U C46U G58A] | ≤ 0.5 |
| GUUCCGUUGGCGUAAUCGUAACGCGUCUCACUCGUACGGAGAAGACUGCGGGCUCGAGUCCCCUACGGAACG [G17C C30A C34G A37C U53C G63C] | ≤ 0.5 |
| GUUCCGUUGGCGUAAUCGUAACGCGUCUCCCUCCUAAGGAGAAGACUGCGGGUUCGAGUCCCGUAAGGAACG [G17C C66A] | 0.575 |
| GUUCCGUUGGCGUAAUCGUAACGCGUCUCCCUCGUACGGAGAAGACUGCGGGUUCGAGUCCAGUACGGAACG [G17C C34G A37C C62A] | 0.561 |
| GUUCCGUUGGCGUAAUCGUAACGCCUCUCCCUCCUAGGGAGAAGACUGCGGGUUCGAGUCCCGUACGGAACG [G17C G25C A37G] | ≤ 0.5 |
| GUUCCGUUGGCGUAAUCGUAACGCGUCUCCCUCCUAAGGAGAAGACUGCGGGUUUGAGUCCCGUACGGUACG [G17C C55U A69U] | ≤ 0.5 |
| GUUCCGUUGGCGUAAUCGUAACGCGUCUCUCUCCUGAGGAGAAGACUGCGGGUUCGAGUCCCGUACUGAGCG [G17C C30U A36G G67U A70G] | ≤ 0.5 |
| GUUCCGUUGGCGUAAUCGUAACGCGUCUCCCUCCUAAGGAGAAGACUGUGGGUUCGAGUCGCGUAUGGAACG [G17C C49U C61G C66U] | ≤ 0.5 |
| GUUCCGUUGGCGUAAUCGUAACGCGUCUCCCUCCUAAGGAGAAGAGUGCGGGUUUGAGUCCCGUACGGAACG [G17C C46G C55U] | 0.571 |
| GUUCCGUUGGCGUAAUCGUAACGCGUCUGCCGCCUAAAGAGAAGACUGCGGGCUCGAGUCCCGUACGGAACG [G17C C29G U32G G38A U53C] | ≤ 0.5 |
| GUUCCGUUGGCGUAAUCGUAACGCGUCUCCCUCAUAAGGAGAAGACUGCAGGGUCGAGUUCCGUACGGAACG [G17C C34A G50A U53G C60U] | ≤ 0.5 |
| GUUCCGUUGGCGUAAUCGUAACGCGUUUCCCUCCUAAGGAGAAGACUGCGGGUUCGAGUCCCGCACGGAACG [G17C C27U U64C] | ≤ 0.5 |
| GUUCCGUUGGCGUAAUCGUAACGCGUCUCCCUUCUAAGGAGAAGACUGCGGGUUCAAGUCCCGUACGGUACG [G17C C33U G56A A69U] | ≤ 0.5 |

| Variant | yeast fitness |
| --- | --- |
| GUUCCGUUGGCGUAAUCGUAACGCGUCUCCCUCCUAAGGAGAAGACUGCGGGUUUGAGUCCCCUACCGAACG [G17C C55U G63C G67C] | ≤ 0.5 |
| GUUCCGUUGGCGUAAUCGUAACCCGUCUCCCUGCUAAGGAGAAGACUGCAGGUUCGAGUCCCGUACGAAACG [G17C G23C C33G G50A G68A] | ≤ 0.5 |
| GUUCCGUUGGCGUAAUCCUAAAGCGUCUCCCUCCUAAGGAGAAGACUGCGGGUUCGAGUACCGUAUGGAACG [G17C G18C C22A C60A C66U] | 0.561 |
| GUUCCGUUGGCGUAAUCGUAACGCGUCUCCCUCCUAACGAGAAGACUGCGGCUUCGAGUCCCGUACGGAACG [G17C G38C G52C] | ≤ 0.5 |
| GUUCCGUUGGCGUAAUCGUAACCCGUCUCCCUCCUAAGGAGAAGACGGCGGGUUCGAGUCCCGUACGGAACG [G17C G23C U47G] | ≤ 0.5 |
| GUUCCGUUGGCGUAAUCGUAACGCGUCUCCGUCCUAAGGAGCAGACUGCGGGUUCGAGUCCCGUAUGGAACG [G17C C31G A42C C66U] | ≤ 0.5 |
| GUUCCGUUGGCGUAAUCGUAACGCCUCUCCCUCCUAAGGAGAAGACUGCGGGUUCGAGUCUCGUACGGAACG [G17C G25C C61U] | ≤ 0.5 |
| GUUCCGUUGGCGUAAUCGUAACGCGUCUUCCUCCUAAGGAGAAGACUGCGGGAUCGAGUCCCGUAAGGAACG [G17C C29U U53A C66A] | ≤ 0.5 |
| GUUCCGUUGGCGUAAUCGUAACGCGUCUCCCUCCUAAGGAGAAGACUGCGGGUUCGAGUGCCGUACGGAACG [G17C C60G] | ≤ 0.5 |
| GUUCCGUUGGCGUAAUCGUAACGCGUCUCCCUCCUAAGGAGAAGACUGCGGGUUCGAGUUCCGUACGGAACG [G17C C60U] | 0.597 |
| GUUCCGUUGGCGUAAUCGUAACGCGUCUCCCUCCUAAGGAGAAGACUGCGGGUUGGAGUCCCGUACAGCACG [G17C C55G G67A A69C] | ≤ 0.5 |
| GUUCCGUUGGCGUAAUCGUAACGCGUCUCCCUCCUAAGGAGAAGACUGCGGGUUAGAGUACCGUACGGAACG [G17C C55A C60A] | 0.716 |
| GUUCCGUUGGCGUAAUCGUAACGCGUCUUCCACCUAAGGAGAAGAUUGCGGGUUCGAGUCCCGUACGGAACG [G17C C29U U32A C46U] | ≤ 0.5 |
| GUUCCGUUGGCGUAAUCGUAACGCGUCUCCCUCAUAAGGAGAAGACUGCGGGUUCGAGCCCCGUACGGAACG [G17C C34A U59C] | 0.542 |
| GUUCCGUUGGCGUAAUCGUAACGCGUCUCCUUCCUAAGGAGCAGACUGAGGGUUCGAGUCCCGUACGGAACG [G17C C31U A42C C49A] | 0.534 |
| GUUCCGUUGGCGUAAUCGUAACCCGUCUCCCUCCUAAGGAGAUGACUGAGGGUUCGAGUCCCGUAUGGAACG [G17C G23C A43U C49A C66U] | 0.634 |
| GUUCCGUUGGCGUAAUCGUAACCCGUCUCCGUCCUAAGGAGAAGACUGCCGGUUCGAGUACCAUACGGAACG [G17C G23C C31G G50C C60A G63A] | ≤ 0.5 |
| GUUCCGUUGGCGUAAUCCUAACGCGUCUCCCUCCUAAGGAGAAGACUGCGGGUUCGAGUCCCGUACGGUACG [G17C G18C A69U] | ≤ 0.5 |
| GUUCCGUUGGCGUAAUCGUAACGCGUCUCCCUCCUAAGAAGAAGACUGCGGGUUCGAGUCCCGUACGGAACG [G17C G39A] | 0.665 |
